Experimental findings from ChEMBL document CHEMBL1142382, “Synthesis and biological activity of a 3,4,5-trimethoxybenzoyl ester analogue of epicatechin-3-gallate” (J Med Chem, 2008) are described below.

Series [1] is described as follows: Prooxidant activity assessed as enhancement of NADPH oxidation at 50 uM. The format is functional. The gist of the method:
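Rate of NADPH (0.1 mM) oxidation measured with 50 μM catechin in sodium-phosphate buffer, pH 7.4, 37 °C. Read-out is the fall in NADPH absorbance at 340 nm. Runs were done with and without bovine liver SOD at 10 μg/mL.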

Series [2] has as its target T1, Dihydrofolate reductase (Homo sapiens) (UniProt P00374).
T1 sequence (whole entry): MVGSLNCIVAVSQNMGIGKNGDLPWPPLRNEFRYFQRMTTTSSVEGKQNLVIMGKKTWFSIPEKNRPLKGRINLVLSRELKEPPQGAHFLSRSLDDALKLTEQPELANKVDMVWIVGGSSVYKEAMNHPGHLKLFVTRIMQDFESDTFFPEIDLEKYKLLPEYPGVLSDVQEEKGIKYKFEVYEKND
The series can be described thus: Inhibition of human recombinant DHFR at 100 uM. The essentials: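 Recombinant human DHFR activity at 25 °C followed as drop in NADPH/DHF absorbance at 340 nm in Mes 0.025 M, sodium acetate 0.025 M, Tris 0.05 M, NaCl 0.1 M, pH 7.4, with 1 mM ascorbic acid; reaction started with enzyme; compounds at 100 μM; activity relative to no-compound control, mean of five experiments.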

For series [3], the system named is Caco-2. The series can be described thus: Growth inhibition of human Caco-2 cells at 25 uM after 6 days. The format is functional, cell-based. The essentials: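 Caco-2 cells treated 6 days with 25 μM compound; MTT viability expressed as percent of untreated control (100%); mean of three independent experiments ± SD.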
Series [4] deals with T1, Dihydrofolate reductase (Homo sapiens). The series can be described thus: Dissociation constant for binding to free human recombinant DHFR by fluorescence titration.
Series [5] is described as follows: Antioxidant activity assessed as ABTS radical scavenging activity. Format: functional. The gist of the method: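 ABTS radical cation generated from ABTS (150 μM) with H2O2 (75 μM) and HRP (0.25 μM) in citrate-phosphate pH 4.5, diluted in 5 mM PBS pH 7.4 to A734 0.70, pre-warmed 30 °C. Compounds in PBS (50 μM stock) at four concentrations within the Trolox dose-response range, triplicates; A734 read 1 min after mixing; TEAC derived from Trolox curve.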

Series [6] is described as follows: Stability in human HT29 cells assessed as half life. The format is ADME, cell-based. Conditions: HT-29 cells.
For series [7], the system named is SK-MEL-28. The series can be described thus: Down regulation of thymidylate synthase mRNA expression in human SkMel28 cells at 20 uM after 24 hrs. Format: functional, cell-based. The gist of the method:
(§1)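 SkMel-28 cells treated and mRNA quantified by SYBR Green real-time PCR (95 °C 15 min; 40-50 cycles 94 °C 30 s, 55 °C 30 s, 72 °C 1 min), triplicate reactions, at least two independent experiments; melting-curve specificity check; expression relative to normal human epidermal melanocytes.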

The nature of series [8]: Antiproliferative activity against human H1264 cells after 6 days by MTT assay. Format: functional, cell-based. Conditions: H1264, 144 h. The gist of the method: (§2)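 ATCC lines kept in medium with 10% FCS and antibiotics; plated at 1000 cells/well, grown to 50-60% confluence, then exposed for 6 days. Viability by MTT, formazan read at 570 nm; IC50 derived.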
In general terms: Tetrazolium assays rely on reduction of a dye to a coloured formazan, in cell work by metabolically active cells.

For series [9], the system named is SK-MEL-28. The experiment in a line: Down regulation of methyltetrahydrofolate reductase mRNA expression in human SkMel28 cells at 20 uM after 24 hrs. The format is functional, cell-based. The gist of the method:
as §1

Series [10] concerns SK-MEL-28. The series can be described thus: Down regulation of DHFR mRNA expression in human SkMel28 cells at 20 uM after 24 hrs. Format: functional, cell-based. The gist of the method:
as §1

Series [11] concerns SK-MEL-28. The experiment in a line: Antiproliferative activity against human SkMel28 cells after 6 days by MTT assay. Format: functional, cell-based. Conditions: SK-MEL-28, 144 h. The essentials: as §2
The test system of series [12] is Caco-2. The series can be described thus: Antiproliferative activity against human Caco-2 cells after 6 days by MTT assay. Format: functional, cell-based. The conditions noted are these: Caco-2, 144 h. The essentials:
as §2

The next series has as its system MCF7. The experiment in a line: Antiproliferative activity against human MCF7 cells after 6 days by MTT assay. The conditions noted are these: MCF7, 144 h. Format: functional, cell-based. The gist of the method: as §2
Series [13] relates to SK-MEL-28. The experiment in a line: Growth inhibition of human SkMel28 cells at 20 uM after 6 days. Format: functional, cell-based.

Calls of active or inactive are those of the source. The calls are words filed in the database; no cut-off is given here. A value given as a limit tells only on which side of the number the result lay.

Consider `Oc1cc(O)c2c(c1)O[C@H](c1cc(O)c(O)c(O)c1)[C@H](O)C2`, for which the outcome in series [1] was Active. Further, the result in series [2] was inactive.
`O=C(O[C@@H]1Cc2c(O)cc(O)cc2O[C@@H]1c1cc(O)c(O)c(O)c1)c1cc(O)c(O)c(O)c1` [EPIGALOCATECHIN GALLATE]: the result (with Caco-2 [3]; in series [1]) was Active. In addition, the Kd (as a rule, a measure of binding affinity in units of concentration) in [4] was 920 nM. In addition, the Activity in [5] was determined as 4.8 mM. Further, in [6], the half-life (usually how long it takes for the measured level to halve) was under 2 h.
With `COc1cc(C(=O)O[C@@H]2Cc3c(O)cc(O)cc3O[C@@H]2c2ccc(O)c(O)c2)cc(OC)c1OC`, the result in the series with SK-MEL-28 [7], in the series on Caco-2 [3], in the series on SK-MEL-28 [9], with SK-MEL-28 [10] and in the series on SK-MEL-28 [13] was Active. For the same molecule, in [4], the dissociation constant Kd came to 2100 nM. Besides, the IC50 – broadly, the concentration that gives 50% inhibition – in series [8] was 18000 nM; in the series on SK-MEL-28 [11], 2900 nM; in the series on Caco-2 [12] it was 33000 nM; with MCF7, 80000 nM. For the same molecule, in series [5], the Activity stood at 1.9 mM.
For the molecule `Oc1cc(O)c2c(c1)O[C@H](c1ccc(O)c(O)c1)[C@H](O)C2`, in [2], the result was inactive.
Take `O=C(O[C@@H]1Cc2c(O)cc(O)cc2O[C@@H]1c1ccc(O)c(O)c1)c1cc(O)c(O)c(O)c1`: the result in the series with Caco-2 [3] was Active. In series [4], the Kd was determined as 1780 nM. Also, in series [5], the Activity was found to be 4.9 mM.
For the molecule VITAMIN E, the Activity in series [5] was found to be 1 mM.
